Source: ChEMBL document CHEMBL4513216, “Probing the Open Global Health Chemical Diversity Library for Multistage-Active Starting Points for Next-Generation Antimalarials” (ACS Infect Dis, 2020)

Assay: Toxicity liver stage against HepG2, at 10uM
Assay type: cell-based
Parameters: test concentration 10 uM, cell line HepG2-A16-CD81EGFP
Settings: human, HepG2-A16-CD81EGFP cells; read-out: INHIBITION
How it was run: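 Uninfected HepG2-A16-CD81EGFP cells, 3 × 10^3 per well, 1536-well, plated on prespotted compound at 10 μM final, parasite-free screening media added to match infected plates; puromycin 10 μM positive, DMSO 0.5% negative; run in parallel with 48 h PbLuc assay at 37 °C, 5% CO2; viability by CellTiter-Glo luminescence, normalized to controls.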

| SMILES | cytotoxicity at 10 µM [%] |
| --- | --- |
| CC(C)(C)c1coc([C@@H]2COCCN2Cc2ccccc2)n1 | 2.72 |
| COc1ccc(NC(=O)c2nc3ccccc3n(C)c2=O)c(OC)c1 | 0.37 |
| COC1CCN(C(=O)CC2CCCC2)CC(=O)N(C)c2ccccc21 (stereo unspecified) | -3.09 |
| COC(=O)CC(c1ccc(OC)c(O)c1)c1oc(C)cc(=O)c1O (stereo unspecified) | -0.634 |
| CC(C)(C)n1ncc2c1NC(=O)CSC2c1ccc2c(c1)OCO2 (stereo unspecified) | 0.148 |
| O=C(NCC1(O)CCOc2ccccc21)Nc1ccccc1 (stereo unspecified) | -4.2 |
| COc1ccc(C(=O)Nc2ccccc2-c2ccc(=O)n(C)n2)nn1 | 2.18 |
| C1CC(CN2C[C@@H]3C[C@@H](c4nnc(C5CC5)o4)O[C@@H]3C2)CCO1 | 6.58 |
| O=C(CC1CC1)N[C@@H]1CN(Cc2ccoc2)C[C@@H]2CCCO[C@@H]21 | 7.83 |
| Cc1ccc(C(=O)N2CCc3ncnc(C)c3CC2)cc1F | 11.5 |
| CCS(=O)(=O)N1CCN(C(=O)NC(C)C)CC2(CNC(=O)C2)C1 (stereo unspecified) | -0.82 |
| CCOC(=O)CN1CCC2(CC1)CC(NC(=O)c1ccccn1)CO2 (stereo unspecified) | 2.17 |
| O=C(CSC1CCc2ccccc2NC1=O)NCc1cccs1 (stereo unspecified) | -2 |
| O=C(N[C@@H]1CN(c2ncccn2)[C@@H]2CCCO[C@@H]21)c1cnccn1 | -4.8 |
| CCn1cc(Cl)c(C(=O)NCc2cnn(C)c2)n1 | -4.41 |
| Cn1ncc2c1NC(=O)CC2c1ccc(F)cc1 (stereo unspecified) | 4.63 |
| CC(C)N1CCCC(c2cc(C(F)(F)F)nc3nccn23)C1 (stereo unspecified) | -11.1 |
| COCCN1CCN(Cc2cnc(C3(C)CCCCO3)nc2)CC1 (stereo unspecified) | 1.16 |
| CNc1cncc(C2CCCN2C(=O)Cn2ccnc2C)n1 (stereo unspecified) | -4.31 |
| O=C(CC1CCN(c2cccnn2)CC1)NC1CCOCC1 | 0.671 |
| Nc1cc(-c2cncnc2C2CCN(C(=O)c3ccccc3)C2)ccn1 (stereo unspecified) | 1.32 |
| O=C(O)c1ccc(Cc2cccc(F)c2)nc1 | 3.11 |
| Cc1ccccc1CC(=O)N1C[C@@H](O)[C@H](N2CCC(F)(F)CC2)C1 | -14 |

| SMILES | cytotoxicity at 10 µM [%] |
| --- | --- |
| Cc1c[nH]nc1C1CCN(C(=O)C2CCOCC2)C1 (stereo unspecified) | 4.71 |
| CC(C)CC(=O)Nc1ccc(Oc2ccsc2C(=O)O)cc1 | 7.66 |
| CCC(CO)NC(=O)Nc1cc(F)ccc1Br (stereo unspecified) | 11.9 |
| Cc1csc(CNC(=O)CCCc2cccs2)n1 | -47.1 |
| CN(C)c1cc(C(=O)Nc2cccnc2N2CCSCC2)ccn1 | -2.9 |
| Cc1cc(Br)ccc1C(=O)NCCN1CCCCCC1 | -11.6 |
| CCOC(C)c1nccn1Cc1c(C)noc1C (stereo unspecified) | 3.11 |
| CC(Oc1cccc(F)c1)C(=O)N(CC(N)=O)C1CCCC1 (stereo unspecified) | -1.21 |
| CCOc1ccc2c(c1)C=C(C(=O)NC(C)Cn1cccn1)CO2 (stereo unspecified) | 6.95 |
| CC(C(=O)Nc1ccccc1F)S(C)(=O)=O (stereo unspecified) | -5.27 |
| CCn1cnnc1C1CCN(C(=O)Cc2ccc(OC)c(F)c2)CC1 | -7.54 |
| O=C(NCCc1ccn(-c2ccc(F)cc2)n1)C1CCCO1 (stereo unspecified) | -0.198 |
| CN(Cc1ccco1)C(=O)NCc1ccnc(SC(C)(C)C)c1 | 14.4 |
| COc1cccc(C2(CNC(C)c3nnc(C)o3)CCCC2)c1 (stereo unspecified) | -1.64 |
| Cc1cnn(CC2CCCCN2C(=O)Cc2c(C)noc2Cl)c1 (stereo unspecified) | -5.43 |
| Cc1cnc(CN(C)C2CCCN(c3cccnn3)C2)cn1 (stereo unspecified) | 10.4 |
| Cc1cc(NC(=O)CNC(C)(C)c2ccccc2)on1 | -8.18 |
| CN(CCc1ccncc1)C(=O)C1CSCN1C(=O)C(C)(C)C (stereo unspecified) | -8.2 |
| CCn1c(CNC(=O)c2ccc(N(C)C)nc2)nc2ccccc21 | 4.5 |
| Cc1nc(-c2ccsc2)sc1C(=O)N1CCn2c(C)nnc2C1 | -3.29 |
| Cn1cc(S(=O)(=O)NC(=O)C2(c3ccccc3)CCC2)cn1 | -6.85 |
| COC(=O)NCC(=O)NC(c1ccc(Cl)cc1)C(F)(F)F (stereo unspecified) | 9.09 |
| O=C(NCc1ccccc1CO)C1COc2ccccc21 (stereo unspecified) | 12.3 |

| SMILES | cytotoxicity at 10 µM [%] |
| --- | --- |
| CCc1nc(C(=O)N2CC(C(C)C)Nc3ccccc32)c[nH]1 (stereo unspecified) | -0.0979 |
| OC(COCc1ccco1)CN1CCC(Cn2cccn2)CC1 (stereo unspecified) | -1.73 |
| Cc1cc(Cl)ccc1NCc1ccc(C(=O)N(C)C)[nH]1 | 7.31 |
| CCN(CCC(F)(F)F)C(=O)Nc1cccc(N2CCOCC2)c1 | -8.02 |
| CC(=O)c1cccc(OCCCC(=O)N(C)Cc2ccccn2)c1 | -24.4 |
| Cc1noc(C)c1CCC(=O)NC(C)c1nnc2n1CCC2 (stereo unspecified) | -3.39 |
| Cc1ccc(CN(C)C(=O)CN2CCCC2Cn2cccn2)o1 (stereo unspecified) | -10.4 |
| Cc1cc(C)n(C2CN(Cc3noc(-c4ccccc4)n3)C2)n1 | -12.8 |
| OCc1ccc(Cl)c(NCc2cccnc2)c1 | 3.12 |
| N#CCSCCCN1CCN(C(=O)c2ccc(Cl)cc2)CC1 | -10.3 |
| CC(C)C(C)NC(=O)Nc1ccc(CS(C)(=O)=O)cc1 (stereo unspecified) | -8.49 |
| CN(Cc1cccnc1)[C@@H]1CN(C(=O)c2ccco2)[C@@H]2CCCO[C@H]12 | -108 |
| COCCc1noc(CN2CCN(c3ccc(OC)cc3)C(=O)C2C)n1 (stereo unspecified) | 0.296 |
| NC(=O)c1cccc(CC2CCN(C(=O)CCc3cccc(F)c3)C2)c1 (stereo unspecified) | -3.75 |
| Cn1ncc2c(N3CCS(=O)(=O)CC3)nc(C3CCCC3)nc21 | -1.31 |
| Cc1nc(CN2CC(=O)N(C)c3ccccc3C2=O)no1 | -3.78 |
| CCC(CO)N(Cc1cccnc1)C(=O)c1ccoc1C (stereo unspecified) | -0.0979 |
| Cn1cc(CN2CCCC(O)C2)c(-c2ccccc2F)n1 (stereo unspecified) | -2.31 |
| Cc1cccnc1CNCC1(O)CCCN(CC(C)(C)C)C1=O (stereo unspecified) | -11.8 |
| CCC(CO)N(Cc1ccccn1)C(=O)c1ccc(=O)[nH]c1 (stereo unspecified) | -0.65 |
| Cc1nc(N)nc(N2CCOc3ccc(CO)cc3C2)c1C | 4.23 |
| Cc1cc(C)c2nc(CNC3CCNC3=O)cc(O)c2c1 (stereo unspecified) | 5.92 |
| N#Cc1cccc(C(=O)N2CCC3(CCC(=O)N(C4CC4)C3)CC2)c1 | 0.194 |

| SMILES | cytotoxicity at 10 µM [%] |
| --- | --- |
| CCc1nc(NC2CC(=O)N(CC3CCCCC3)C2)ncc1C (stereo unspecified) | -4.55 |
| C1CCc2nnc(CNc3nc(C4CC4)nc4c3CCNCC4)n2CC1 | -7.39 |
| CN1CCC2(CC1)CN(C(=O)c1cccc3cccnc13)CCN2C | 1.54 |
| CC[C@@]1(O)CCN(C(=O)c2ccc(CN3CCCCCC3)cc2)C[C@H]1O | 8.44 |
| CNCc1cn(C2CCN(CCC(C)c3ccccc3)CC2)nn1 (stereo unspecified) | 3.44 |
| CC(C)CCn1cc(C(C(=O)O)N2CCC(N3CCSCC3)CC2)cn1 (stereo unspecified) | -1.09 |
| COc1cccc(CC2(CO)CCCN(c3nccs3)C2)c1 (stereo unspecified) | -4.59 |
| COc1ccccc1OC1CCN(Cc2ccc(N(C)C)nc2)CC1 | -11.8 |
| Cc1nn(CC(=O)O)c(C)c1NS(=O)(=O)c1cccc2ccccc12 | -8.52 |
| C[C@@H]1CN(C(=O)c2cc(COc3ccc4c(c3)OCO4)[nH]n2)C[C@H](C)O1 | -6.37 |
| COc1ccc(-c2n[nH]cc2CN(C)CCCN2CCOCC2)c(F)c1 | -2.26 |
| Cc1[nH]ccc1C(=O)N1CCC2(CC1)c1nc[nH]c1CCN2CC(C)C | 7.31 |
| O=C(c1cccnc1O)N(Cc1ccsc1)CC1CCCO1 (stereo unspecified) | -12.3 |
| Cc1nc(CCNC(=O)C2CC(=O)N(C(C)(C)C)C2)sc1C (stereo unspecified) | -13.2 |
| Cc1cc(C(=O)N[C@@H]2CCNC[C@H]2O)ccc1Cl | -18.4 |
| COc1ccc(S(=O)(=O)NC(=O)COC2CCCCC2)cc1C | -3.56 |
| CCn1cnnc1CNC(=O)N1CCN(c2ccccc2OC)CC1 | -6.02 |
| Cc1cnn(C2CN(CC(=O)NCCOc3ccccc3)C2)c1 | -16.7 |
| c1ccc(OCc2cscn2)c(CNC2CCc3ncnn3C2)c1 (stereo unspecified) | -9.42 |
| COC(=O)c1ccc(N2CCN(C(=O)c3ccc(O)nc3)C(C)C2)cc1 (stereo unspecified) | -4.5 |
| COc1c(C)cnc(CN2CCOC(Cn3cncn3)C2)c1C (stereo unspecified) | -3.36 |
| O=C1C(NS(=O)(=O)c2ccc(F)cc2F)CCN1Cc1ccccc1 (stereo unspecified) | -0.885 |
| CCc1noc(C(C)N2CCC(C)CC2)n1 (stereo unspecified) | -7.6 |

| SMILES | cytotoxicity at 10 µM [%] |
| --- | --- |
| COc1ccc(C(=O)N2CCCC(n3cc(C)cn3)C2)c(F)c1 (stereo unspecified) | -10.2 |
| Cc1ncncc1C(=O)N1CCCC(n2cccn2)C1 (stereo unspecified) | -4.77 |
| O=C(c1ccn(-c2ccccc2)n1)N1CCCC(n2cccn2)C1 (stereo unspecified) | -10.8 |
| Cc1cc(CN2CCN(C(=O)Nc3cccnc3)CC2)on1 | -7.72 |
| CCc1cnc(CN2CCCC2c2noc(C3CC3)n2)o1 (stereo unspecified) | -4.84 |
| O=C(CCOc1ccc(Cl)cc1)N1CCN(c2cnccn2)CC1 | -2.65 |
| CCC(CN1CCCC1)n1cncc1-c1cnn(Cc2ccccc2)c1 (stereo unspecified) | 3.92 |
| COCCNC(=O)c1sc2ccccc2c1C1CCC(CN)CC1 (stereo unspecified) | -2.98 |
| Cc1ccc(C(=O)N2CCO[C@H]3[C@@H](OCc4ccccn4)CC[C@@H]32)o1 | -2.42 |
| CN(C)CCO[C@H]1CN(Cc2ccoc2)[C@@H]2COC[C@H]12 | -1.23 |
| Cn1cc(N2CC3(CCN(CC4CC4)CC3)OCC2=O)cn1 | -6.86 |
| CNC(=O)[C@H]1CO[C@H]2CCN(c3ncc(F)cn3)C[C@H]2C1 | -0.0253 |
| O=C(NC[C@]12COC[C@H]1CN(CC1CCOCC1)C2)c1ccco1 | -72.1 |
| COCCN1C[C@@H]2CN(Cc3ccsc3)CCC[C@]2(C(=O)O)C1 | -10.6 |
| CCC(C)N1CCC2(CC1)CN(c1cncnc1)C(=O)CO2 (stereo unspecified) | -0.414 |
| Cc1nn(C)c(N(C)C)c1CNCc1ccc(OCC(N)=O)cc1 | 1.25 |
| CN(C)C(=O)c1cnc2n1CCN(Cc1ccsc1)C2 | -68 |
| O=C(NCc1cccs1)[C@@H]1CC[C@@H]2[C@@H](CCN2c2ncccn2)O1 | -0.53 |
| CNc1nc2cn(CCc3ccc(C)cc3)c(=O)c-2c[nH]1 | 6.36 |
